bCat KO growth = beta-catenin-lacking colon tumor cell growth suppression; HCT116 beta-catenin knockout viability, CellTiter-Glo, 60 h; active compounds read low; viability, % at 10 µM; 140,000 compounds, 1.5% hits; AID 818;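 active = viability at or under a set limit, the compound median less 4 SD, cut at about 6% in these data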;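 also: 0% = Hyamine 1622 control at 20 µM and 100% = untreated cell control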
TNAP inh hi DEA = inhibitors of human TNAP at high phosphate acceptor concentration; P05186; purified TNAP, CDP-star luminescence, 1 M DEA; inhibition, % at 20 µM; 200,000 compounds, 0.03% hits; AID 1135;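 active = over 50% inhibition of tissue-nonspecific alkaline phosphatase at 20 µM in the single-dose screen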;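 also: plate controls were DMSO wells for no effect and EDTA-quenched wells as full inhibition for full effect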
Target sequence (P05186 whole entry, looked up): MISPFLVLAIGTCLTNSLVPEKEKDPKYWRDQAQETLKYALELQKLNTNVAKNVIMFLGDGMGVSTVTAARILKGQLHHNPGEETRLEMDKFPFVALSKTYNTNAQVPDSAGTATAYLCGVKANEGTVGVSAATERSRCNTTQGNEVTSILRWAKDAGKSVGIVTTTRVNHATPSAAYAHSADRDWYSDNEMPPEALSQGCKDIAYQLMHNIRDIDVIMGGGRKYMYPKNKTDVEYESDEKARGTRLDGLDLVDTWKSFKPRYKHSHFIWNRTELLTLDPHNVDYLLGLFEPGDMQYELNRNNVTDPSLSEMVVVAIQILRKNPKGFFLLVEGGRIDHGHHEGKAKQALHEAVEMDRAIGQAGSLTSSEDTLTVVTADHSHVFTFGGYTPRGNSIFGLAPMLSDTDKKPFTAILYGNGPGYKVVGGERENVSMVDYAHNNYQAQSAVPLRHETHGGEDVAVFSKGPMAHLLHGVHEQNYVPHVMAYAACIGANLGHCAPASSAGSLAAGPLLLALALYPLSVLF
Lmaj promast = Leishmania major promastigote growth inhibition | Leishmania major promastigotes, resazurin fluorescence viability | inhibition, % at 10 µM | 200,000 compounds, 9% hits | AID 1063; in the data active = inhibition above about 50%;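 also: promastigotes grown with compound for 44 hours at 28 °C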
PTEN del growth = growth suppressors of cells with PTEN tumor suppressor deletion. HCT116 PTEN-null viability, CellTiter-Glo, 60 h; active compounds read low. viability, % at 10 µM. 140,000 compounds, 1.2% hits;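 active = viability at or below a set limit, 4 SD under the median of all tested compounds, cut at about 3.7% in these data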;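 also: PTEN knockout HCT116 line with beta catenin targeted HCT116 as companion control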
TNAP inh no acc = inhibitors of human TNAP without phosphate acceptor; P05186; purified TNAP, CDP-star luminescence, 30 min; inhibition, % at 20 µM; 200,000 compounds, 0.26% hits; AID 1012;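 active = tissue-nonspecific alkaline phosphatase inhibition above about 50% at 20 µM in the single-dose screen, limit read from the data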;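 also: 0% = DMSO negative control and 100% = EDTA positive control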
TNAP act hiacc = increases human TNAP activity under high phosphate acceptor concentration. purified TNAP, CDP-star luminescence, 1 M DEA, 30 min; active compounds read high; 0 = EDTA background, 1 = DMSO-only activity. 200,000 tested, under 10 active. activation factor at 20 µM;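 active = activation factor at least 2 at 20 µM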
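Test system – human TNAP · Doses – 20 µM single point · Incubation – 30 min, room temperature · Signal – luminescent substrate turnover signal · Read-out basis – activation factor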
* marks the source's active call; other numbers are inactive results; x = no result shown. This is a sample that favours compounds with a hit; in the whole collection about 9.6% have one here.

SMILES	bCat KO growth	TNAP inh hi DEA	Lmaj promast	PTEN del growth	TNAP inh no acc	TNAP act hiacc
O=C(COc1ccccc1)NCC(=O)NC1CCCCC1	x	-7.2	-4.4	x	-22.4	1.1
CCOc1ccc(CCNC(=O)COC(=O)c2cc(OC)cc(OC)c2)cc1OCC	x	-6.6	0.7	x	-7.4	1.1
CCOc1ccc(C(=O)NC(=S)Nc2ccc(NC(=O)CC)cc2)cc1[N+](=O)[O-]	90.7	0.7	-1.3	93.3	-8.0	1
Cc1ccc(NC(=O)COc2ccc(/C=N/NC(=O)CSCc3ccccc3)cc2)cc1	82.8	-6.0	12.7	95.3	-8.8	1.1
c1ccc2c(N3CCCCCC3)nc(-c3ccncc3)nc2c1	65.8	-3.1	86.6*	65.1	-7.3	1
COc1ccc(CCN2C(=O)c3[nH]nc(-c4ccccc4O)c3C2c2ccccc2)cc1OC (stereo unspecified)	23.5	-2.7	59.9*	27.2	-49.6	1
Cc1ccc(O)c(-c2cc(C(=O)Nc3ccc(S(=O)(=O)Nc4nc(C)cc(C)n4)cc3)[nH]n2)c1	80.5	-2.0	-10.0	67.3	-112.2	1
CCN=C1S/C(=C\c2sccc2C)C(=O)N1CC	81.8	-2.7	-1.9	83.9	-12.5	1
O=C(c1ccccc1)c1cc([N+](=O)[O-])ccc1N1CCCC1	55.5	7.0	11.6	57.1	-2.9	0.9
C=C(C)Cn1c(C)cc(C)c(S(=O)(=O)c2ccc(C)cc2)c1=O	x	-1.6	67.7*	x	-5.1	1
OCCC1CN(Cc2ccc(Oc3ncccn3)cc2)CCN1C1CCCC1 (stereo unspecified)	x	-5.9	-6.3	x	-7.1	1.1
COc1ccc(NC(=O)c2cc(OC)c(OC)c(OC)c2)cc1S(=O)(=O)N1CCCCC1	x	-5.3	15.4	x	-7.9	1.1
CCOc1ccc(Br)cc1S(=O)(=O)Nc1nc(CN2CCOCC2)nc2sc(C)c(C)c12	98.0	1.1	0.5	91.3	-6.8	1
CC1(C)Cc2ccccc2C2=NNC(=O)C2=N1	x	5.3	100.4*	x	6.8	0.9
COc1cc(OC)c(N(C)S(=O)(=O)c2cccc(C(=O)OCC(=O)NCc3ccco3)c2)cc1Cl	x	-2.4	53.2*	x	-10.7	1
C=C1/C(=C\C=C2/CCC[C@]3(C)[C@@H]([C@H](C)CCCC(C)(C)O)CC[C@@H]23)C[C@@H](O)C[C@@H]1O	x	-0.5	x	x	-2.7	1
CCOc1cc(S(=O)(=O)N(Cc2ccccc2)Cc2ccccc2)c(OCC)cc1-n1cnnn1	73.3	-3.5	92.5*	73.0	-8.8	1
CCOC(=O)c1c(OCC)[nH]c2c1cc(O)c1ccccc12	78.2	-0.2	99.0*	83.7	-3.4	1
CCNC(=S)N(Cc1cc2cc(C)c(C)cc2[nH]c1=O)C1CCCC1	x	0.1	26.8	x	-1.1	1
CCCCNC(=O)CO/N=C(\C)c1cc2ccccc2o1	95.3	0.2	36.6	96.3	5.1	1
CCn1c2ccccc2c2cc(/C=N/O)ccc21	x	-2.6	-4.5	x	-8.8	1
CCNc1nc(NCC)nc(N/N=C/c2ccc([N+](=O)[O-])o2)n1	81.8	2.4	97.7*	86.7	7.7	1
CC(=O)c1cccc(NC(=O)N2CCC(NC(=O)C34CC5CC(CC(C5)C3)C4)CC2)c1	x	-4.3	55.4*	x	-7.7	1
COc1ccc(NC(=O)COC(=O)c2ncc(Cl)c(Cl)c2Cl)c(OC)c1	93.8	-2.0	-2.6	96.1	-8.5	1
CCOC(=O)c1c(C)nc2c(c1-c1ccccc1)C(=O)c1ccccc1-2	98.0	1.6	1.2	86.3	-3.7	1
SMILES	bCat KO growth	TNAP inh hi DEA	Lmaj promast	PTEN del growth	TNAP inh no acc	TNAP act hiacc
CCOC(=O)N1CCc2c(sc(NC(=O)c3ccc(Cl)s3)c2C(N)=O)C1	39.4	0.6	82.0*	52.3	-3.8	1
O=S1(=O)C=C(Sc2nc3cc(Cl)ccc3o2)c2ccccc21	1.6*	0.3	79.9*	1.6*	-2.8	1
COc1ccc(OC)c(NC(=O)c2cc(S(=O)(=O)NCc3ccco3)ccc2F)c1	93.2	-2.1	6.0	96.1	-6.5	1
Fc1cnc(N2CCOCC2)nc1N1CCOCC1	x	-4.7	-4.4	x	-8.3	1
CC(NC(=O)c1ccccc1)c1nc2ccccc2n1Cc1ccccc1F (stereo unspecified)	76.1	-5.6	53.5*	66.5	-6.8	1.1
Cc1ccc(C(OC(=O)c2ccco2)C(=O)NCc2cccs2)cc1 (stereo unspecified)	84.0	0.1	55.9*	92.6	-9.6	1

Source: PubChem BioAssay
